Assay results of several laboratories.
Protocols differ between the studies behind these lines.
Cell line: PC-3
Read-out: cell growth or viability

| SMILES | assay | setting | IC50 |
| --- | --- | --- | --- |
| CC1(P2(=O)CCCCC2)C=CCC=C1 | MTT | 72 h | > 100 µM |
| CC(=NNC(=O)c1cc(-c2ccccc2)n(-c2ccc(S(N)(=O)=O)cc2)n1)c1ccc(C)cc1 | fluorescence | 48 h | 19.2 µM |
| O[C@@H]1[C@@H](O)[C@H](Nc2cc3cccnc3c3ncccc23)OC[C@H]1O | MTT | 48 h, dark | 3.9 µM |
| NS(=O)(=O)c1ccc(-n2nc(C(=O)NN3C(=O)CCC3=O)cc2-c2ccccc2)cc1 | fluorescence | 48 h | 36.2 µM |
| O=P1(c2ccccc2)CCCCC1 | MTT | 72 h | > 100 µM |
| COc1cc(C(=O)c2nc(-c3cccc4[nH]cnc34)c[nH]2)cc(OC)c1OC | MTS | 72 h | 0.0158 µM |
| Nc1cc2cccnc2c2ncccc12 | MTT | 48 h, dark | 6.2 µM |
| COc1cccc2c1C(=O)c1c(O)c3c(c(O)c1C2=O)C[C@@](O)(C(=O)CO)C[C@@H]3O[C@H]1C[C@H](N)[C@H](O)[C@H](C)O1 | MTT | – | 4.81 µg/mL |
| COc1ccc(C=NNC(=O)c2cc(-c3ccccc3)n(-c3ccc(S(N)(=O)=O)cc3)n2)cc1OC | fluorescence | 48 h | 27.1 µM |
| CC(C)Cc1ccc([C@H](C)C(=O)O)cc1 | SRB | 72 h | 553 µM |
| O=P1(C2CCCCC2)CCCCC1 | MTT | 72 h | 64.5 µM |
| COc1cc(C(=O)c2nc(-c3ccncc3)c[nH]2)cc(OC)c1OC | MTS | 72 h | > 1 µM |
| CS(=O)(=O)NCCCCN=C=S | MTT | 24 h | 25.4 µM |
| COc1cc(C(=O)c2nc(-c3cccc4[nH]ccc34)c[nH]2)cc2c1OCO2 | MTS | 72 h | 0.005 µM |
| NS(=O)(=O)c1ccc(-n2nc(C(=O)NN=Cc3ccc(O)cc3)cc2-c2ccccc2)cc1 | fluorescence | 48 h | 17.2 µM |
| COc1cc(C(=O)c2nc(-c3cccc4cc[nH]c34)c[nH]2)cc(OC)c1OC | MTS | 72 h | 0.0316 µM |
| NS(=O)(=O)c1ccc(-n2nc(C(=O)NN=Cc3ccccc3O)cc2-c2ccccc2)cc1 | fluorescence | 48 h | 18 µM |
| COc1cc(C(=O)c2nc(-c3cccc4[nH]nnc34)c[nH]2)cc(OC)c1OC | MTS | 72 h | 0.0203 µM |
| NS(=O)(=O)c1ccc(-n2nc(C(=O)NN3C(=O)c4ccccc4C3=O)cc2-c2ccccc2)cc1 | fluorescence | 48 h | 54.4 µM |
